Lung fibro prol: antiproliferative effect on LL 47 fibroblasts – human, LL 47 cells, CellTiter-Glo luminescence, primary screen; LL 47 human lung fibroblast viability, ATP luminescence; stronger effect = lower value; viability, % at 10 µM; AID 719, 2007; 85,000 compounds, 1.1% hits;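 active = viability at or below 50% in the single dose screen; inactive = viability above 50%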;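 also: compound exposure lasted 72 h before the ATP readout; 100% = median luminescence of untreated cell-only wells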
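Signal: luminescent ATP detection, CellTiter-Glo; assay system: LL 47 human lung fibroblasts; input: 1,150 cells/well; incubation: overnight cell rest, 72 h compound treatment at 37 °C; measure: % viability versus median cells-only luminescence; medium: IMEM growth medium with 15% fetal bovine serum; dosing: compound addition at 0.1% DMSO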
Pyk2 oligo antag: antagonists of Pyk2 self-association, primary screen, Q293 cells, FERM NanoBiT luminescence, HTS. 99,000 compounds, 0.83% hits. Protein-tyrosine kinase 2-beta (Homo sapiens), Q14289. z-score (the deposit names both 25 µM and 10 µM). stronger effect = lower value;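 active = Z-score of -3 or lower, scaled per plate to the spread of control and sample wells; inactive = z-score above -3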;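 also: negative z-score means lost luminescence so less FERM oligomerization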
H69AR inhibit: proliferation blockers of H69AR lung cancer cells, primary screen, cell-based, human, 86K library; H69AR lung tumor viability, ATP luminescence, 72 h; stronger effect = lower value; viability, % at 10 µM; 85,000 compounds, 6% hits;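 active = viability at or below 40%; inactive = viability above 40%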;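 also: multidrug resistant small cell line overexpressing MRP-1 efflux transporter; 100% = mean luminescence of untreated control wells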
Jurkat tox 60K: cytotoxicity toward Jurkat T cells, primary screen, cytotoxicity control, cell-based, Jurkat E6.1, 60K MLSMR library. Jurkat E6.1 viability, ATP luminescence, 48 h. inhibition, % at 4 µM. 56,000 compounds, 1.2% hits. AID 463, 2006;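 active = inhibition above the mean inhibition of all tested compounds plus 3 SD, cut at about 28% in these data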
cytoskel mod: modifiers of F-actin cytoskeleton organization, primary screen, imaging, HUVEC, phalloidin staining, high-content imaging; 91,000 compounds, 0.18% hits; inhibition, % at 2 µM; HUVEC TNFa F-actin phalloidin imaging;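 active = inhibition above the batch mean plus 3 SD and confirmed as a hit by visual image inspection, cut at about 30% in these data, passing the limit was not always enough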
HUVEC inhibit: inhibitors of HUVEC proliferation, primary screen, cell-based, 384-well. CellTiter-Glo luminescence, 72 h; stronger effect = lower value. viability, % at 10 µM (by protocol). 86,000 compounds, 1.1% hits. AID 648, 2007;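 active = viability at or below 30%; inactive = viability above 30%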;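 also: 100% = median luminescence of DMSO-only cell control wells on each plate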
Numbers without * were called inactive; / = no result shown. An excerpt weighted towards active compounds, which were near 6% of everything screened.

SMILES	Lung fibro prol	Pyk2 oligo antag	H69AR inhibit	Jurkat tox 60K	cytoskel mod	HUVEC inhibit
COc1cccc(NC(=O)c2ccc(CN3CCOCC3)cc2)c1	101	1.2	87	11	-28	99
Cc1ccc(CSCCNS(C)(=O)=O)cc1	102	0.31	90	/	4	99
Cc1noc(C)c1CSc1nnc2n(-c3ccccc3)c(=O)c3ccccc3n12	87	/	81	-3	/	104
COc1ccc(C2CC(c3ccc(Cl)c(Cl)c3)Nc3nc(N)nn32)cc1 (centres undefined)	94	/	34*	3	3	84
N#CC1=C(N)Oc2n[nH]c(-c3cccs3)c2C1C1CCCCC1 (centres undefined)	100	-0.67	38*	/	/	72
c1ccc(C(c2nnnn2Cc2ccco2)N2CCN(c3nc4ccccc4s3)CC2)cc1 (centres undefined)	105	-2	85	/	2	79
CCC(OC(=O)CC1Sc2ccccc2NC1=O)C(=O)NCC1CCCO1 (centres undefined)	92	0.94	90	-3	30	100
O=C(c1ccco1)N1CCN(C(c2coc3ccc(Cl)cc3c2=O)c2nnnn2C2CCCC2)CC1 (centres undefined)	86	1.2	14*	/	-23	73
CCc1nc(SCC(=O)Nc2c(C)nn(C)c2C)c2cnn(-c3ccccc3)c2n1	97	/	47	/	8	103
CC(C)C(=O)Nc1ccc(Cc2ccc(NC(=O)C(C)C)c(O)c2)cc1O	103	-0.01	99	/	-16	113
O=C1CCCN1c1ccc(S(=O)(=O)Nc2ccc3c(c2)OCCO3)cc1	/	1	/	82*	30	/
COC(=O)C1=C(O)C(C(=O)OC)C(c2ccc(C)cc2)C(C#N)(C#N)C1c1ccc(C)cc1 (centres undefined)	83	-1.3	4.0*	/	13	80
CCCn1c(N2CCN(CC(=O)NCc3cccs3)CC2)nc2ccccc21	99	-0.26	38*	0	6	102
CCOc1ccc2nc(NC(=O)c3ccoc3C)sc2c1	35*	-1.1	20*	42*	6	42
CN(c1ccccc1)S(=O)(=O)c1ccc(C(=O)Nc2nnc(-c3ccc(F)cc3)o2)cc1	71	/	34*	-6	/	2.0*
CC(C)C(=O)N1CCN(c2ccc(NC(=O)c3ccc4c(c3)OCCO4)cc2Cl)CC1	19*	-3.6*	6.2*	/	/	3.2*
C=CCNC(=O)CSc1nnc(-c2cccs2)o1	86	0.3	38*	/	-2	98
CC(C)c1ccc(NC(=O)N(CCc2nc3ccccc3[nH]2)C2CCCC2)cc1	81	-1.8	32*	/	28	44
CCC(C)N1CC(O)=C(c2nc3ccccc3[nH]2)C1=N (centres undefined)	106	-0.36	91	-4	1	93
O=C(Nc1ccc2c(c1)OCCO2)C1c2ccccc2C(=O)N2CCc3ccccc3C12 (centres undefined)	93	/	101	/	-16	95
CCc1ccc(Nc2cc(=O)n(C3CCCCC3)c(=O)[nH]2)cc1	85	-0.74	16*	0	9	69
Cc1cc(C)c2nc(-c3ccccn3)cc(C(=O)Nc3cc(C)on3)c2c1	81	1.9	34*	-4	2	50
COC(=O)c1ccccc1S(=O)(=O)C(C)(C)C	98	2.5	93	/	-14	94
COc1ccccc1-c1nnc(NC(=O)c2ccc(S(=O)(=O)N(C)Cc3ccccc3)cc2)o1	67	/	22*	12	24	17*
Cc1ccc(C(=O)N2CCN(c3ncccn3)CC2)cc1S(=O)(=O)N1CCCCC1	/	-0.25	/	/	/	/
SMILES	Lung fibro prol	Pyk2 oligo antag	H69AR inhibit	Jurkat tox 60K	cytoskel mod	HUVEC inhibit
CCCC(C)C(=O)Nc1nnc(C)s1 (centres undefined)	92	-0.48	100	4	-21	100
O=C(CC(=O)c1cc(Cl)ccc1O)c1ccccc1	40*	-1.4	11*	23	9	35
CSCCC(NC(=O)c1ccccc1)C(=O)NCc1ccco1 (centres undefined)	99	1.5	98	-2	-5	106
Nc1c(C(=O)NCCN2CCOCC2)c2nc3ccccc3nc2n1CCc1ccccc1F	92	-0.24	26*	-6	15	43
COC(=O)c1ccccc1NC(=O)c1cc(-c2cccs2)on1	90	-0.76	11*	-7	10	25*
O=C(Nc1nc(-c2ccc(Cl)s2)cs1)c1cccs1	90	-3	34*	-3	/	69

From PubChem BioAssay
